Source: ChEMBL document CHEMBL1123512, “Synthesis and biological activity of analogues of beta-chlornaltrexamine and beta-funaltrexamine at opioid receptors” (J Med Chem, 1986)

Columns and labels:
[1] = target: T1, Opioid receptor (Mus musculus) (UniProt P42866+P32300+P33534); test: Compound was tested for irreversible antagonistic activity against opioid receptor in mouse vas deferens at 3 uM; assay type: functional, tissue-based
[2] = target: T2, Opioid receptors; mu/kappa/delta (Homo sapiens, UniProt P41145+P41143+P35372); test: (§1) Compound was tested for agonist activity against opioid receptor in electrically stimulated longitudinal muscle of guinea pig ileum; assay type: functional, tissue-based, Cavia porcellus; conditions: target entry is the homologue from another species
T2 sequence (P35372 whole entry, looked up): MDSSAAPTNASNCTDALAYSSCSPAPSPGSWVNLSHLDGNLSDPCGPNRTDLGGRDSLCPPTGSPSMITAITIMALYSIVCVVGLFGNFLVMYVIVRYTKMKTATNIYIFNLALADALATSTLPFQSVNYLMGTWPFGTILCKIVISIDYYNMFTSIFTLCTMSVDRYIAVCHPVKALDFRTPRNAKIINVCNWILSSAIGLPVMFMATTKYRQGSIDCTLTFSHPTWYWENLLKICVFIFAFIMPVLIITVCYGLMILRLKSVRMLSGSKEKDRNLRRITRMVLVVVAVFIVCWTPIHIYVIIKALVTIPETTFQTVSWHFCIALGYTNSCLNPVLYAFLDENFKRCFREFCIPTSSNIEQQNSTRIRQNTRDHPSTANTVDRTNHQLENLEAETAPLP
T2 sequence (P41143 whole entry, looked up): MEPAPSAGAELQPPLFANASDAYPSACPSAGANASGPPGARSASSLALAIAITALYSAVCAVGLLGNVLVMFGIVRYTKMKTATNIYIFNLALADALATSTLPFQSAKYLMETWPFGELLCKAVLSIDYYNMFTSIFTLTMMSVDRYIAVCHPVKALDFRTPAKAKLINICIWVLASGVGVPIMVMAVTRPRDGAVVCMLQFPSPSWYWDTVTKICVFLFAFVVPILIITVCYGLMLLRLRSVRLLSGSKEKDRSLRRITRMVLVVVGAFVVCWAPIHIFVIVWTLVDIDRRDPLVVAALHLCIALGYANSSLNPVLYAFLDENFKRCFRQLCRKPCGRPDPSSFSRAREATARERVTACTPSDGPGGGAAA
T2 sequence (P41145 whole entry, looked up): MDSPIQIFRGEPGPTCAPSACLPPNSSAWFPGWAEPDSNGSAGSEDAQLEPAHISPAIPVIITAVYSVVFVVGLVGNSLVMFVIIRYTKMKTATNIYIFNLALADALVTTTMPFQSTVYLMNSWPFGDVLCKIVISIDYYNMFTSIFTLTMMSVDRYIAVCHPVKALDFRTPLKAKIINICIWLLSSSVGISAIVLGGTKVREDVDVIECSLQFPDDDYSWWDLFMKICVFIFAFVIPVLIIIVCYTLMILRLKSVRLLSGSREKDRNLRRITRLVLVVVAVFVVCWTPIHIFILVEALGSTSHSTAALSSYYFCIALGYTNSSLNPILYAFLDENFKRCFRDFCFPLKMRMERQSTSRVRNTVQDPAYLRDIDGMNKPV

[3] = target: T1, Opioid receptor (Mus musculus); test: Percent inhibition against opioid receptor in mouse vas deferens at 1 uM; assay type: tissue-based
[4] = target: T2, Opioid receptors; mu/kappa/delta; test: Irreversible antagonistic activity against opioid receptor in electrically stimulated longitudinal muscle of guinea pig ileum expressed as IC50 of morphine by IC50 of control; assay type: functional, tissue-based
In short: (§2)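 Guinea pig ileum longitudinal muscle was exposed to ligand at 200 nM for 30 min, then washed thoroughly (30 times), and challenged with morphine or ethylketazocine (EK). The value is the agonist IC50 in the treated preparation divided by the control IC50 in the same preparation.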

[5] = target: T2, Opioid receptors; mu/kappa/delta; test: Irreversible antagonistic activity against opioid receptor in electrically stimulated longitudinal muscle of guinea pig ileum expressed as IC50 of EK by IC50 of control; assay type: functional, tissue-based; in short: as §2
[6] = target: T2, Opioid receptors; mu/kappa/delta; test: Compound was tested for irreversible antagonistic activity against opioid receptor in mouse vas deferens expressed as IC50 of DADLE by IC50 of control; assay type: functional, tissue-based
[7] = target: T1, Opioid receptor (Mus musculus); test: Compound was tested for agonist activity against opioid receptor in mouse vas deferens; assay type: functional, tissue-based
[8] = Reversible antagonistic activity against opioid receptor in electrically stimulated longitudinal muscle of guinea pig ileum expressed as IC50 of EK by IC50 of control; assay type: functional
In short: (§3)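 In guinea pig ileum longitudinal muscle, morphine or ethylketazocine (EK) was tested in the presence of ligand at 10 nM, without washing. The value is the agonist IC50 in the treated preparation divided by the control IC50 in the same preparation.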

[9] = target: T2, Opioid receptors; mu/kappa/delta; test: (§4) Compound was tested for irreversible antagonistic activity against opioid receptor in mouse vas deferens; assay type: functional, tissue-based
[10] = target: T2, Opioid receptors; mu/kappa/delta; test: Percent inhibition against opioid receptor in electrically stimulated longitudinal muscle of guinea pig ileum at 100 nM; assay type: tissue-based; conditions: Cavia porcellus, target entry is the homologue from another species
[11] = Reversible antagonistic activity against opioid receptor in electrically stimulated longitudinal muscle of guinea pig ileum expressed as IC50 of morphine by IC50 of control; assay type: functional; in short: as §3
[12] = target: T2, Opioid receptors; mu/kappa/delta; test: as §1; assay type: functional, tissue-based; conditions: Cavia porcellus, target entry is the homologue from another species
[13] = target: T2, Opioid receptors; mu/kappa/delta; test: Percent inhibition against opioid receptor in electrically stimulated longitudinal muscle of guinea pig ileum at 1 uM; assay type: tissue-based; conditions: Cavia porcellus, target entry is the homologue from another species
[14] = target: T2, Opioid receptors; mu/kappa/delta; test: Compound was tested for irreversible antagonistic activity against opioid receptor in mouse vas deferens expressed as IC50 of morphine by IC50 of control; assay type: functional, tissue-based
[15] = target: T1, Opioid receptor (Mus musculus); test: Percent inhibition against opioid receptor in mouse vas deferens at 3 uM; assay type: tissue-based
[16] = target: T2, Opioid receptors; mu/kappa/delta; test: as §4; assay type: functional, tissue-based; remark: listed apart in the source

T1 sequence (P32300 whole entry, looked up): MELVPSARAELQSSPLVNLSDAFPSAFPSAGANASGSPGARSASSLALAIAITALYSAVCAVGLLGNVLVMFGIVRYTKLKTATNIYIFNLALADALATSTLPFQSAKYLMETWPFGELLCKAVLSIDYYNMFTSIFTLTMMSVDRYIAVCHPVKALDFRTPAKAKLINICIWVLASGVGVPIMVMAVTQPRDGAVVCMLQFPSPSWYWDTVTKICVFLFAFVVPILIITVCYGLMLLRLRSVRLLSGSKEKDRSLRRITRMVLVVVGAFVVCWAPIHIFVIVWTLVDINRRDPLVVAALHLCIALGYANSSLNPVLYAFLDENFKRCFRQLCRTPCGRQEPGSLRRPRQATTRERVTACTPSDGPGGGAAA
T1 sequence (P33534 whole entry, looked up): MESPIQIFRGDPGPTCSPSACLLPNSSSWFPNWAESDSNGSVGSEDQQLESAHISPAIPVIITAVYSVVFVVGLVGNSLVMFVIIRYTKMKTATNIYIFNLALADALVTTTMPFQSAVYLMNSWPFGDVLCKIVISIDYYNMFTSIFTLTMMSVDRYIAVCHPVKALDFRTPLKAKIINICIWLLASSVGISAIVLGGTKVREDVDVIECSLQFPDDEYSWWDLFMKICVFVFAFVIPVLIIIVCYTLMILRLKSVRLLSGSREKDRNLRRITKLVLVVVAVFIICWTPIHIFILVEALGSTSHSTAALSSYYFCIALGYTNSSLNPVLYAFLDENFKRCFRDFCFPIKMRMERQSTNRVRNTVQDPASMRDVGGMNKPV
T1 sequence (P42866 whole entry, looked up): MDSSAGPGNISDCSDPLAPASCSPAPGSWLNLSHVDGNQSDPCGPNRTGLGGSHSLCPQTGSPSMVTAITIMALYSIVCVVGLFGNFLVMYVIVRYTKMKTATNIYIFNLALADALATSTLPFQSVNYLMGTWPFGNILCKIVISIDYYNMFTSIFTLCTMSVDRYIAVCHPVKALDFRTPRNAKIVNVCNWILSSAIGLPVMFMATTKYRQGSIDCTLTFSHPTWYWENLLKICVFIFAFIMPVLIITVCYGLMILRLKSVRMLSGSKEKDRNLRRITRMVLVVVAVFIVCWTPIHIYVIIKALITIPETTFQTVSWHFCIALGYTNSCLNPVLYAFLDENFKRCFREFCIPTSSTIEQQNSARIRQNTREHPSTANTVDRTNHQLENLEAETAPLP

Compound | inhibition [1] [%] | IC50 [2] [nM] | inhibition [3] [%] | Ratio [4] | Ratio [5] | Ratio [6] | IC30 [7] [nM] | Ratio [8] | Ratio [9] | inhibition [10] [%] | Ratio [11] | IC20 [12] [nM] | inhibition [13] [%] | Ratio [14] | inhibition [15] [%] | IC30 [12] [nM] | Ratio [16]
O=C(CN(CCCl)CCCl)N[C@@H]1CC[C@@]2(O)C3Cc4ccc(O)c5c4C2(CCN3CC2CC2)[C@H]1O5 (stereo partly specified) | 54 | 3.8 | 55 | 27.4 | 12.3 | 4 | 20 | – | – | – | – | – | – | – | – | – | –
CCOC(=O)/C=C/C(=O)NCC(=O)NCC(=O)NCC(=O)N[C@@H]1CC[C@@]2(O)C3Cc4ccc(O)c5c4C2(CCN3CC2CC2)[C@H]1O5 (stereo partly specified) | – | – | 61 | 1.3 | 0.8 | – | 20 | 3.3 | 1.2 | 45 | 12.3 | 10 | – | – | – | – | –
CCOC(=O)/C=C/C(=O)NCC(=O)N[C@@H]1CC[C@@]2(O)C3Cc4ccc(O)c5c4C2(CCN3CC2CC2)[C@H]1O5 (stereo partly specified) | – | – | – | 0.6 | 2 | 0.8 | 7 | 2.5 | – | – | 2.5 | – | 42 | 1.8 | 56 | 10 | –
CCOC(=O)/C=C/C(=O)NCC(=O)NCC(=O)N[C@@H]1CC[C@@]2(O)C3Cc4ccc(O)c5c4C2(CCN3CC2CC2)[C@H]1O5 (stereo partly specified) | – | – | 59 | 3.9 | 1.3 | – | 10 | 4.8 | 4.3 | 45 | 16.8 | 10 | – | – | – | – | 1.2
